# Source: ChEMBL document CHEMBL5360562 (Eur J Med Chem, 2023)
# Experiments:
# Acinetobacter baumannii [1] = experiment: Potentiation of rifampicin antibacterial activity against Acinetobacter baumannii AB5075 assessed as fold reduction in rifampicin MIC at 10 uM incubated for 16 hrs by broth microdilution method; assay type: functional
# Acinetobacter baumannii [2] = experiment: Potentiation of rifampicin antibacterial activity against Acinetobacter baumannii AB5075 assessed as rifampicin MIC at 20 uM incubated for 16 hrs by broth microdilution method; assay type: functional
# Acinetobacter baumannii [3] = experiment: Potentiation of Azithromycin antibacterial activity against Acinetobacter baumannii AB5075 assessed as azithromycin MIC at 10 uM incubated for 16 hrs by broth microdilution method; assay type: functional
# Acinetobacter baumannii [4] = experiment: Potentiation of rifampicin antibacterial activity against Acinetobacter baumannii AB5075 assessed as rifampicin MIC at 7.5 uM incubated for 16 hrs by broth microdilution method; assay type: functional
# Procedure, shortened: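 A. baumannii AB5075 6 h day cultures in CAMHB subcultured to 5×10^5 CFU/mL; adjuvant added from 10 mM DMSO stock at fixed concentration, then rifampicin (DMSO) twofold serially diluted in adjuvant-containing broth. Antibiotic-alone and adjuvant-alone control lanes.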
# [5] = Metabolic stability in human liver microsomes assessed as parent compound remaining in presence of NADPH measured at 1 hr by UV-UPLC analysis; assay type: ADME, Microsome
# Acinetobacter baumannii [6] = experiment: Potentiation of Clarithromycin antibacterial activity against Acinetobacter baumannii AB5075 assessed as reduction in clarithromycin MIC at 20 uM incubated for 16 hrs by broth microdilution method; assay type: functional
# Acinetobacter baumannii [7] = experiment: Potentiation of Clarithromycin antibacterial activity against Acinetobacter baumannii AB967 assessed as clarithromycin MIC at 10 uM incubated for 16 hrs by broth microdilution method; assay type: functional
# Acinetobacter baumannii [8] = experiment: Potentiation of erythromycin antibacterial activity against Acinetobacter baumannii AB5075 assessed as erythromycin MIC at 30 uM incubated for 16 hrs by broth microdilution method; assay type: functional
# Acinetobacter baumannii [9] = experiment: Potentiation of Clarithromycin antibacterial activity against Acinetobacter baumannii AB3560 assessed as clarithromycin MIC at 10 uM incubated for 16 hrs by broth microdilution method; assay type: functional
# Acinetobacter baumannii [10] = experiment: Potentiation of Clarithromycin antibacterial activity against Acinetobacter baumannii AB5075 assessed as clarithromycin MIC at 7.5 uM incubated for 16 hrs by broth microdilution method; assay type: functional
# Acinetobacter baumannii [11] = experiment: Potentiation of Clarithromycin antibacterial activity against Acinetobacter baumannii AB5075 assessed as fold reduction in clarithromycin MIC at 30 uM incubated for 16 hrs by broth microdilution method; assay type: functional
# Procedure, shortened: (§1)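 Checkerboard-style potentiation by broth microdilution. 6 h day cultures in CAMHB diluted to 5×10^5 CFU/mL. Adjuvant added from 10 mM DMSO stock at fixed concentration throughout. […] Controls: antibiotic alone, adjuvant alone, media only. Incubated stationary at 37 °C for 16 h. MIC is lowest concentration with no visible growth; fold reduction taken against the antibiotic-alone lane.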
# Acinetobacter baumannii [12] = experiment: Potentiation of Azithromycin antibacterial activity against Acinetobacter baumannii AB5075 assessed as azithromycin MIC at 30 uM incubated for 16 hrs by broth microdilution method; assay type: functional
# [13] = Antiproliferative against human HepG2 cells assessed as reduction in cell viability incubated for 24 hrs by XTT assay; assay type: toxicity, cell-based
# Acinetobacter baumannii [14] = experiment: Potentiation of Clarithromycin antibacterial activity against Acinetobacter baumannii AB5075 assessed as clarithromycin MIC at 2.5 uM incubated for 16 hrs by broth microdilution method; assay type: functional
# Acinetobacter baumannii [15] = experiment: Potentiation of Azithromycin antibacterial activity against Acinetobacter baumannii AB5075 assessed as azithromycin MIC at 2.5 uM incubated for 16 hrs by broth microdilution method; assay type: functional
# Escherichia coli = experiment: Potentiation of Clarithromycin antibacterial activity against Escherichia coli ATCC 25922 assessed as clarithromycin MIC at 2.5 uM incubated for 16 hrs by broth microdilution method; assay type: functional; procedure, shortened: as §1
# Acinetobacter baumannii [16] = experiment: Potentiation of erythromycin antibacterial activity against Acinetobacter baumannii AB5075 assessed as erythromycin MIC at 5 uM incubated for 16 hrs by broth microdilution method; assay type: functional
# Klebsiella pneumoniae [17] = experiment: Potentiation of Clarithromycin antibacterial activity against Klebsiella pneumoniae ATCC BAA-2146 assessed as clarithromycin MIC at 7.5 uM incubated for 16 hrs by broth microdilution method; assay type: functional
# Klebsiella pneumoniae [18] = experiment: Potentiation of Clarithromycin antibacterial activity against Klebsiella pneumoniae ATCC BAA-2146 assessed as clarithromycin MIC at 10 uM incubated for 16 hrs by broth microdilution method; assay type: functional
structure (smiles),measurement,setting,value
Cl.Cl.Nc1nc(-c2ccc(NC(=O)Nc3cccc(-c4c[nH]c(N)n4)c3F)cc2F)c[nH]1,fold change (FC),Acinetobacter baumannii [1],32
same,MIC,Acinetobacter baumannii [2],0.001 µg/mL
same,MIC,Acinetobacter baumannii [3],0.125 µg/mL
same,MIC,Acinetobacter baumannii [4],0.015 µg/mL
same,Stability,[5],87%
same,fold change (FC),Acinetobacter baumannii [6],>=512
same,MIC,"Acinetobacter baumannii [6]; Acinetobacter baumannii, AB5075",≤ 0.062 µg/mL
same,MIC,Acinetobacter baumannii [7],≤ 0.062 µg/mL
same,MIC,Acinetobacter baumannii [8],≤ 0.062 µg/mL
same,MIC,Acinetobacter baumannii [9],≤ 0.062 µg/mL
same,MIC,Acinetobacter baumannii [10],≤ 0.062 µg/mL
same,fold change (FC),Acinetobacter baumannii [11],>=512
same,MIC,Acinetobacter baumannii [12],≤ 0.062 µg/mL
same,IC50 at 24 h,[13],208 µg/mL
same,MIC,Acinetobacter baumannii [14],0.125 µg/mL
same,MIC,Acinetobacter baumannii [15],32 µg/mL
same,MIC,Escherichia coli,32 µg/mL
same,MIC,Acinetobacter baumannii [16],0.5 µg/mL
same,MIC,Klebsiella pneumoniae [17],16 µg/mL
same,MIC,Klebsiella pneumoniae [18],2 µg/mL
